The list is not random: actives were taken first. Their share in the collection is about 4.7%.
HTR2A ag: mouse Htr2a agonists via beta-arrestin recruitment, primary screen, cell-based, luminescence | activation, % at 7.6 µM | actives 0.66% (n = 360,000) | CHO-K1 mHTR2A beta-arrestin complementation; percent of 30 µM serotonin response;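 active means activation above a run cutoff, the mean activation of all tested compounds plus 3 SD, cut at about 14% in these data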
MC4R antagonist: MC4R antagonists of cAMP signaling, primary screen, cell-based, TR-FRET, antagonist arm of biased-ligand search; Melanocortin receptor 4 (Homo sapiens), P32245; MC4R-expressing cells, MTII-stimulated cAMP, LANCE TR-FRET; inhibition, % at 6.5 µM; actives 0.48% (n = 360,000); AID 540295, 2011;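 active means inhibition above its plate's cutoff, the mean of tested wells on that plate plus 3 SD, cut at about 29% in these data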
Target sequence (P32245 whole entry, looked up): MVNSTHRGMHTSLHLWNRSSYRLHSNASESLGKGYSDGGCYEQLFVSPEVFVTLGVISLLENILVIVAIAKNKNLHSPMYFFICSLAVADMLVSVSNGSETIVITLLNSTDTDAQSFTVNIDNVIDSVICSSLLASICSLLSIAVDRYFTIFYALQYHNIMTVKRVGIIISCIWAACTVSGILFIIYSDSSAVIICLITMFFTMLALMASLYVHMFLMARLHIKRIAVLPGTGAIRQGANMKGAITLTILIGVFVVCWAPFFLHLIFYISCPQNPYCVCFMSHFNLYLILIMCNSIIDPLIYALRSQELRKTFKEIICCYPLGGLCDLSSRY
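system = U2OS cells with stable human MC4R expression | also added = Melanotan II challenge after compound preincubation | dosing = one concentration, 6.5 µM nominal | incubation = compound 30 min, challenge 1 h, detection 1 h | measured by = TR-FRET with Eu-cAMP and labeled anti-cAMP, 671 nm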
AHR act: AHR activators, primary screen, cell-based, luminescence, luciferase reporter, human. Aryl hydrocarbon receptor (Homo sapiens), P35869. AHR-responsive luciferase reporter cells. activation, % at 5 µM. actives 2.5% (n = 320,000). AID 2796, 2010; in the data active means activation above about 47%
MC4R ag barr: MC4R agonists recruiting beta-arrestin, primary screen, cell-based, luminescence, agonist arm of biased-ligand search; activation, % at 8.9 µM; U2OS MC4R beta-arrestin complementation; percent of melanotan II response, DMSO zero; actives 0.98% (n = 360,000); AID 540308, 2011;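 active means activation above a per-plate cutoff, the mean activation of sample wells on that plate plus 3 SD, cut at about 8% in these data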
FXN GAA850 act: FXN promoter activators, primary screen, cell-based, luciferase luminescence, HEK293 lucGAA850; HEK293 lucGAA850 FXN promoter luciferase reporter, 24 h; percent of 10 µM SAHA response; activation, % at 6 µM; actives 0.56% (n = 360,000);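 active means activation above the average of all compounds screened plus 3 SD, cutoff fixed separately per campaign, cut at about 7.5% in these data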
GAA30 counter: GAA30 FXN promoter activators, confirmation, counter-screen for GAA850 frataxin promoter activator project, cell-based, luminescence, HEK293, lucGAA30, triplicate | shares compounds with FXN GAA850 act | HEK293 lucGAA30 FXN promoter luciferase, 24 h; DMSO = 0%, 5 µM ipriflavone = 100% | activation, % at 6 µM | actives 66% (n = 1,900) | AID 588350, 2011;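 active means mean activation above the mean of solvent-only control wells plus 3 SD, cut at about 22% in these data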;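 further: counterscreen of GAA850 promoter hits where activity marks nonselective or luminescence artifacts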
GAA850 confirm: FXN GAA850 promoter activators in reporter cells, confirmation, cell-based, luminescence, HEK293 lucGAA850, triplicate. shares compounds with FXN GAA850 act. HEK293 lucGAA850 FXN promoter luciferase reporter, 24 h; 100% = activation by SAHA. activation, % at 6 µM. actives 86% (n = 1,900). AID 588351, 2011;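 active means mean activation above a set limit taken from the primary screen, cut at about 8% in these data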
MOR ag counter: OPRM1 agonists via beta-arrestin recruitment, confirmation, counter-screen for mouse HTR2A agonist project, cell-based, luminescence, single concentration; shares compounds with HTR2A ag; U2OS OPRM1 beta-arrestin PathHunter; DMSO 0%, DAMGO 9.3 µM 100%; activation, % at 9.3 µM; actives 5.3% (n = 2,300); AID 624380, 2012;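 active means mean activation above the mean of DMSO-only wells plus 3 SD, cut at about 0.5% in these data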
m5-HT2A ag conf: mouse HTR2A agonists, beta-arrestin recruitment, confirmation, cell-based, luminescence, CHO-K1 PathHunter, triplicate | shares compounds with HTR2A ag | DMSO 0%, 30 µM serotonin 100% | activation, % at 7.6 µM | actives 19% (n = 2,300) | AID 624381, 2012;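 active means mean activation across triplicates above the hit threshold derived in the original primary screen, cut at about 15% in these data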
A number is an active result; - = inactive; . = not tested or not shown.

SMILES	HTR2A ag	MC4R antagonist	AHR act	MC4R ag barr	FXN GAA850 act	GAA30 counter	GAA850 confirm	MOR ag counter	m5-HT2A ag conf
COc1ccc(OC)c(NC(=O)CCn2c(=S)[nH]c3ccccc3c2=O)c1	-	-	-	-	-	.	.	.	.
O=[N+]([O-])c1ccc(CN2CC(N3CCN(CC4CC4)CC3)CS2(=O)=O)cc1 (stereo not drawn)	-	-	.	-	-	.	.	.	.
COC(=O)CN1C(c2ccc(Cl)cc2)=Nc2ccc(Cl)cc2C1c1ccccc1 (stereo not drawn)	15	-	-	-	13	-	11	-	-
COc1ccc2c(CC(=O)Nc3ncc(C)s3)coc2c1	-	-	-	-	8.7	91	55	.	.
CCOC(=O)c1cnc(SCC(=O)OC)nc1N	26.2	-	-	-	-	.	.	-	-
CN(C)CCN(Cc1ccccc1)C(=O)c1[nH]c(C(F)(F)F)nc1-c1ccccc1	-	.	.	.	.	.	.	.	.
CN=c1scc(-c2ccc(F)cc2)n1/N=C/c1ccc(O)c(O)c1	16	-	.	-	9.3	34	14	-	85
Fc1ccc2nc(Nc3ccccc3)sc2c1	-	-	-	-	-	.	.	.	.
CCc1cc(=O)oc2cc3oc(C)c(C)c3cc12	-	-	-	-	-	.	.	.	.
CC(C)c1cc(C(=O)Nc2cc(Br)ccc2O)no1	17	-	-	-	9.9	97	33	0.7	-
COc1ccc(Cl)cc1CC1(C)C(=O)Nc2ccc(-c3ccccc3OC)cc21 (stereo not drawn)	21	-	.	-	12	33	12	-	17
COc1ccc(CCNC(=O)c2ccc(CS(=O)(=O)Cc3ccc(C)cc3)o2)cc1OC	-	-	.	-	-	.	.	.	.
CC(C)C[C@@]12C(=O)N(c3cccc(F)c3)C(=O)N1[C@H](c1ccc(F)cc1)[C@@H]1C(=O)N(C3CCCCC3)C(=O)[C@@H]12	-	-	-	-	12	-	14	.	.
Nc1ccccc1Nc1cc(-c2ccccc2)[nH]n1	-	-	.	-	9.3	92	54	.	.
CCc1nc2ccc(C(=O)NCCOc3ccc(OC)cc3)cn2c1N(CC)Cc1ccc(OC)c(OC)c1	-	-	.	-	8.4	-	-	.	.
O=C1CC(=O)Nc2cc(S(=O)(=O)N3CCOc4ccccc43)ccc2N1	25.6	-	-	-	-	.	.	-	-
O=C(NC12CC3CC(CC(C3)C1)C2)N(Cc1ccccc1)Cc1ccncc1	-	-	-	-	10	-	13	.	.
CCOc1ccc(NC(=O)c2cc(S(=O)(=O)N3CCCCC3)c[nH]2)cc1	-	-	48	-	12	-	-	.	.
O=C(COC(=O)c1ccc(Cl)c([N+](=O)[O-])c1)NC1CCCC1	-	-	-	-	-	.	.	.	.
CCOc1ccc(OCCn2c(=S)[nH]c3ccccc32)cc1	-	-	.	-	-	.	.	.	.
O=C(NCCc1ccc(O)c(O)c1)C1COc2ccccc2O1 (stereo not drawn)	14	-	-	-	8.8	-	18	-	23
CC(C)(C)c1nnc(NS(=O)(=O)c2cc(Cl)ccc2Cl)s1	-	-	-	-	-	.	.	.	.
CCc1nc2ccc(C(=O)NCCCn3ccnc3)cn2c1N(C)CCCc1ccccc1	-	-	.	-	-	.	.	.	.
COc1ccc(-c2cc(-c3cc(C)ccc3O)[nH]n2)cc1	-	-	-	-	13	53	46	.	.
COc1cc(OC)cc(C(=O)Oc2ccc(/C=N/Nc3nc4ccccc4s3)cc2OC)c1	22	-	72	-	8.0	116	36	-	-
SMILES	HTR2A ag	MC4R antagonist	AHR act	MC4R ag barr	FXN GAA850 act	GAA30 counter	GAA850 confirm	MOR ag counter	m5-HT2A ag conf
CCN1CCN(Cc2ccc(NC(=O)c3cc(NC(=O)c4cc(C)on4)cc(OC)c3)cc2C(F)(F)F)CC1	-	-	-	-	-	.	.	.	.
CCc1nc2ccc(C(=O)NCCN3CCNC3=O)cn2c1N(C)Cc1ccc(OC)cc1	-	-	.	-	14.1	22.4	-	.	.
N#CCSc1nc(N)c(C#N)c(C2CCCCC2)c1C#N	-	-	-	-	11	-	19	.	.
Nc1nc(N)nc(-c2cc(O)ccc2O)n1	-	-	-	-	-	.	.	.	.
COC(=O)[C@]1(C)N[C@H](CN(C)C(=O)Nc2ccc(Cl)cc2)[C@@H]2C(=O)N(Cc3ccccc3)C(=O)[C@@H]21	18	-	-	-	18	24	13	-	-
COc1cc(C#Cc2ccc3cc(CCO)oc(=O)c3c2)cc(OC)c1	17	-	-	-	7.8	106	38	-	-
C=CCN(Cc1ccc(OC)c(OC)c1)C(=O)c1cc2cc(F)ccc2[nH]1	20	-	47	-	13	27	16	-	-
Cc1ccc(N(CC(O)CN2CCCCC2)S(=O)(=O)c2ccccc2)cc1 (stereo not drawn)	-	-	-	-	-	.	.	.	.
C[C@H](O)[C@@H]1C(=O)N2CCc3ccc(N4CCN(C)CC4)cc3[C@@H]2C[C@@H]1N(C)C(=O)c1ccc(C#N)cc1	-	-	.	-	-	.	.	.	.
N/C(=N\O)c1ccccc1-n1cccc1	15.0	-	-	-	-	.	.	-	-
CCCCOc1ccc(C(=O)NCC(=O)NC2CCC(C)CC2)cc1 (stereo not drawn)	18	-	-	-	-	.	.	-	-
OC12CCCCC1C(c1ccc3c(c1)OCO3)N(Cc1ccccc1F)CC2 (stereo not drawn)	-	-	-	-	-	.	.	.	.
O=C(NCc1ccco1)c1ccc(Cn2c(=O)c3ccccc3n(Cc3cccc(F)c3)c2=O)cc1	-	-	-	-	8.0	-	-	.	.

Screening data as filed in PubChem BioAssay.
